The subject of data set [1] is Rattus norvegicus. In words: Tmax in Sprague-Dawley rat assessed as olmesartan at 20 mg/kg, po. It counts as ADME, organism-based. Further details: dose 20 mg/kg, route oral. The note with it: in vivo. The method, boiled down:
(§1)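 Male Sprague-Dawley rats (n = 4) dosed orally by feeding tube, 20 mg/kg as olmesartan. Carotid artery blood drawn at 0, 0.5, 1, 2, 3, 4, 6, 8, 10 h; plasma stored until analysis. Olmesartan measured by modified LC–MS/MS. Non-compartmental analysis; AUClast by trapezoidal rule; Tmax given as median (range), others mean ± SD.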

Data set [2] has as its system Rattus norvegicus. The data set is described as follows: Cmax in Sprague-Dawley rat assessed as olmesartan at 20 mg/kg, po. The note with it: in vivo. More on the design: dose 20 mg/kg, route oral. The data set is classed as ADME, organism-based. The essentials:
as §1

The nature of data set [3]: Half life in simulated gastric juice at 1 uM. It counts as physicochemical. The method, boiled down: (§2)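 Substrate added from acetonitrile stock to rat plasma or simulated gastric juice, 1 µM final, 37 °C. Samples at 0, 15, 30, 60, 120 min quenched with twofold cold acetonitrile containing internal standard, centrifuged, supernatant analysed by LC–MS/MS. Half-life reported as mean of duplicate experiments.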

Data set [4] relates to Rattus norvegicus. The data set is described as follows: AUClast in Sprague-Dawley rat assessed as olmesartan at 20 mg/kg, po. Further details: time 0 - last, dose 20 mg/kg, route oral. The settings on record: in vivo. The data set is classed as ADME, organism-based, Plasma. The essentials: as §1
Data set [5] is described as follows: Half life in rat liver microsomes at 1 uM. It counts as ADME, Microsome. The essentials: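 Incubation with rat liver microsomes, 0.5 mg/mL total protein, 1.2 mM NADPH, 100 mM phosphate buffer pH 7.4. Substrate added from acetonitrile stock to 1 µM final, 37 °C. Samples at 0, 15, 30, 60, 120 min quenched with twofold cold acetonitrile containing internal standard, centrifuged, supernatant by LC–MS/MS. Mean of duplicate experiments.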
A general note: Microsomes from liver hold many membrane-bound enzymes, among them those of drug oxidation.

Data set [6] can be described thus: Half life in rat plasma at 1 uM. The data set is classed as ADME, cell-free. The method, boiled down: as §2

The text below walks through data of ChEMBL document CHEMBL2331349, “Discovery of olmesartan hexetil: a new potential prodrug of olmesartan” (Bioorg Med Chem Lett, 2013).

With `CCCc1nc(C(C)(C)O)c(C(=O)OCc2oc(=O)oc2C)n1Cc1ccc(-c2ccccc2-c2nnn[nH]2)cc1` [OLMESARTAN MEDOXOMIL], the time to peak (Tmax) (in general, the time at which the peak concentration occurs) with Rattus norvegicus [1] was determined as 60 min. Moreover, in the data set on Rattus norvegicus [2], the Cmax – broadly, the peak of the concentration-time curve – came to 153.6 ng/mL. Further, the half-life (in general, how long it takes for the measured level to halve) at 1 µM in data set [3] is more than 1000 min. Besides, the AUClast in the data set with Rattus norvegicus [4] came to 501.9 ng·h/mL.
For the compound `CCCc1nc(C(C)(C)O)c(C(=O)OC(C)OC(=O)OC2CCCCC2)n1Cc1ccc(-c2ccccc2-c2nnn[nH]2)cc1` (stereo not given) [OLMESARTAN HEXETIL], in the data set on Rattus norvegicus [1], the Tmax is 54 min. Moreover, the Cmax in the data set with Rattus norvegicus [2] was 1374.7 ng/mL. For the same compound, the figures for the half-life at 1 µM in data set [5], in data set [6] and in data set [3] were 2.77 min, 1.54 min and 390 min, respectively. For the same compound, the AUClast with Rattus norvegicus [4] is 3013.8 ng·h/mL.
